Screens: PubChem, Sanford-Burnham Center for Chemical Genomics
SUMO1-SIM PPI = modulators of human SUMO1-mediated protein-protein interactions; SUMO1 binding to a labelled peptide, TR-FRET, 1 h; inhibition, % at 20 µM; P63165; 0.33% of 360,000 active; in the data active = inhibition above about 37%
Target sequence (P63165 whole entry, looked up): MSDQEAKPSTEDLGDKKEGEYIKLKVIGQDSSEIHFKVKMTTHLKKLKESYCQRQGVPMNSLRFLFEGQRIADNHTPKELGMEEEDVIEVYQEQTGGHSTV
STEP inh = STEP (human) phosphatase inhibition. P54829. recombinant STEP, OMFP fluorogenic substrate, fluorescence. inhibition, % at 20 µM. 0.25% of 360,000 active. AID 588621;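 active = inhibition at 20 µM, scaled per plate between control wells, above about 37%, limit read from the data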;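 note: 0% = DMSO with enzyme and substrate and 100% = substrate only without enzyme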
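material = STEP tyrosine phosphatase | reagent = fluorogenic phosphatase substrate OMFP at 25 µM final | doses = single compound dose of 20 µM, 1% DMSO final | schedule = 20 min reaction, room temperature, in the dark | measured by = fluorescence, 480/540 nm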
Scp1 inh = inhibitors of human Scp-1 phosphatase. inhibition, % at 20 µM. 0.88% of 340,000 active. Recombinant Scp1, phosphopeptide, malachite green phosphate absorbance. AID 493091. Q9GZU7;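 active = inhibition above about 50% at 20 µM, limit read from the data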;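 note: plate controls were DMSO wells with enzyme for no effect and wells lacking enzyme for full effect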
Target sequence (Q9GZU7 76-261 limits assumed): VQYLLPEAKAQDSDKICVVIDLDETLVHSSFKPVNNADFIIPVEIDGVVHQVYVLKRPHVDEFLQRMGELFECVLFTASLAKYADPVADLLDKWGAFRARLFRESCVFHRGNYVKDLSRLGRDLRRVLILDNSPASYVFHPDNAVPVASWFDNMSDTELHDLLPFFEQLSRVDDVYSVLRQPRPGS
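Material: truncated SCP-1 phosphatase (76-261aa) / Buffer or medium: 50 mM Tris acetate pH 5.5, 0.005% Tween-20, 10 mM MgCl2 / Compound dosing: one concentration, 20 µM, with 1.0% DMSO / Incubation: 45 min room-temperature reaction, 5 min colour, 30 min stabiliser / Detection: colorimetric free-phosphate detection, absorbance 630 nm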
NadD inh = blocks S. aureus nicotinate mononucleotide adenylyltransferase | purified NadD enzyme, colorimetric absorbance read-out | inhibition, % at 20 µM | 0.78% of 360,000 active; in the data active = inhibition above about 26%
LMPTP block = blocks human LMPTP phosphatase. P24666. recombinant LMPTP-A, OMFP fluorogenic substrate, fluorescence intensity. inhibition, % at 20 µM. 0.22% of 360,000 active. AID 651560;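 active = compounds that cut the enzyme signal by at least half of the control window in the single-dose screen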;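 note: plate controls were DMSO wells with enzyme plus substrate for no effect and substrate without enzyme for full effect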
Target sequence (P24666 whole entry, looked up): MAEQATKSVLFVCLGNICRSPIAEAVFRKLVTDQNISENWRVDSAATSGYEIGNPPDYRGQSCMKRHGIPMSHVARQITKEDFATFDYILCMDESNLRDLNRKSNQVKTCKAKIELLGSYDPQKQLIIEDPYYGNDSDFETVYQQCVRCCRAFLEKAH
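Assay system: LMPTP-A, protein tyrosine phosphatase of low molecular weight / Medium: pH 6.0 Bis-Tris buffer with DTT and Triton X-100 / Schedule: 50 min enzyme reaction at room temperature, protected from light / Measured by: endpoint fluorescence intensity from OMFP dephosphorylation / Read-out basis: % inhibition relative to no-enzyme and uninhibited control wells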
DNMT1 block = DNMT1 (human) enzyme inhibition | DNMT1 molecular beacon, Hinp1I cleavage, fluorescence | inhibition (reported as % activation of signal), % at 10 µM | 0.83% of 360,000 active | AID 588458; in the data active = inhibition above about 50%
Starred values were filed as active, the others as inactive. Sampled rows, rich in hits. Any-hit rate of the full collection: about 2.4%.

Results for COc1cc2c(oc(=O)c3cc(C)cc(OC)c32)c2c(C3OC(C)C(O)C(C)(O)C3O)ccc(O)c12 (stereo not given) ?
SUMO1-SIM PPI: -7.7; STEP inh: 0.9; Scp1 inh: 9.6; NadD inh: -3.3; LMPTP block: 1.8; DNMT1 block: 63.3*

How did O=C(CCN1C(=O)S/C(=C\c2ccccc2)C1=O)Nc1ccc(O)cc1C(=O)O do in these assays?
SUMO1-SIM PPI: -15.4; STEP inh: 5.4; Scp1 inh: 12.9; NadD inh: -5.7; LMPTP block: -2.1; DNMT1 block: 11.1

Results for O=C(Nc1cccc2ncccc12)c1ccccc1F ?
SUMO1-SIM PPI: -5.2; STEP inh: -1.4; Scp1 inh: -3.7; NadD inh: 4.0; LMPTP block: 0.1; DNMT1 block: -3.3

What do the screens show for `O=C(Nc1ccncc1NC(=O)c1cccc([N+](=O)[O-])c1)c1cccc([N+](=O)[O-])c1`?
SUMO1-SIM PPI: 75.8*; STEP inh: 30.5; Scp1 inh: 9.1; NadD inh: -4.9; LMPTP block: 54.6*; DNMT1 block: 37.3

How did COC(=O)N1CCC2CC1c1c(Cl)cccc12 (stereo not given) do in these assays?
SUMO1-SIM PPI: 4.3; STEP inh: -3.1; NadD inh: -3.6; LMPTP block: -2.3; DNMT1 block: -0.6

What do the screens show for `Cc1ccnc(SCC(=O)Nc2c(C)n(C)n(-c3ccccc3)c2=O)n1`?
SUMO1-SIM PPI: 0.4; STEP inh: 0.6; Scp1 inh: -7.0; NadD inh: -2.0; LMPTP block: -0.7; DNMT1 block: -3.4

Results for COc1ccc(N2C=C3C(=O)C(C)(OC(=O)CCc4ccccc4)C(=O)C=C3C=C2c2ccc(C#N)cc2)cc1 (stereo not given) ?
SUMO1-SIM PPI: -20.5; STEP inh: 3.0; Scp1 inh: 1.6; NadD inh: 29.1; LMPTP block: 3.6; DNMT1 block: -8.5

What do the screens show for `CCN(CC)CCNC(=S)Nc1ccc(F)cc1`?
SUMO1-SIM PPI: -3.1; STEP inh: 2.2; Scp1 inh: -1.4; NadD inh: 9.7; LMPTP block: -1.9; DNMT1 block: 0.3

Results for COc1ccc(N=Nc2cc(OC)c(N)cc2OC)cc1 ?
SUMO1-SIM PPI: -68.4; STEP inh: 6.1; Scp1 inh: 4.7; NadD inh: 3.5; LMPTP block: 6.3; DNMT1 block: -9.2

How did Cc1cccc(-c2nc3c(c(SCC(=O)N4CCCC4)n2)COC(C)(C)C3)c1 do in these assays?
SUMO1-SIM PPI: 2.8; STEP inh: -1.3; Scp1 inh: -3.5; NadD inh: -4.7; LMPTP block: -0.2; DNMT1 block: 0.1

What do the screens show for `Cc1ccc(-n2nc3c(c2NC(=O)c2ccc(S(=O)(=O)N4CCOCC4)cc2)CSC3)c(C)c1`?
SUMO1-SIM PPI: 0.0; STEP inh: -2.5; Scp1 inh: -7.2; NadD inh: 33.6*; LMPTP block: 0.1; DNMT1 block: -7.0

What do the screens show for `CC(C)NC(=O)c1sc(=S)n2c1[nH]c(=O)c1ccc(C(=O)NCCc3ccc(Cl)cc3)cc12`?
SUMO1-SIM PPI: 26.5; STEP inh: 40.0*; Scp1 inh: -6.8; NadD inh: 23.3; LMPTP block: 33.7; DNMT1 block: -24.3

How did COc1ccc(/C=C\c2nc(O)c([N+](=O)[O-])c(=O)[nH]2)cc1O do in these assays?
SUMO1-SIM PPI: -1.6; STEP inh: -0.1; Scp1 inh: -2.8; NadD inh: -3.0; LMPTP block: -1.9; DNMT1 block: 2.0

What do the screens show for `CC(=O)N1CCN(Cc2cc(=O)oc3cc(C)cc(C)c23)CC1`?
SUMO1-SIM PPI: 4.2; STEP inh: 0.1; NadD inh: -2.9; LMPTP block: -0.2; DNMT1 block: 4.0

How did COc1ccc2nc(C)cc(SCC(=O)N/N=C/c3ccc(O)c(O)c3)c2c1 do in these assays?
SUMO1-SIM PPI: 12.0; STEP inh: 2.5; Scp1 inh: -3.5; NadD inh: 6.2; LMPTP block: 56.7*; DNMT1 block: 10.0

Results for O=c1c2c(-c3ccccc3)csc2nc2c3ccccc3c(NCCN3CCOCC3)nn12 ?
SUMO1-SIM PPI: 64.2*; STEP inh: 8.8; Scp1 inh: 5.4; NadD inh: 24.1; LMPTP block: 8.7; DNMT1 block: -2.9

How did COc1cc(C(=O)Nc2ccc3c(c2)CCCN3C(=O)c2ccco2)c([N+](=O)[O-])cc1OC do in these assays?
SUMO1-SIM PPI: -29.1; STEP inh: -1.7; Scp1 inh: -5.7; NadD inh: 1.5; LMPTP block: -0.7; DNMT1 block: -0.2

How did Cc1cc(N2CCN(C(=O)Oc3ccc([N+](=O)[O-])cc3)CC2)c2ccccc2n1 do in these assays?
SUMO1-SIM PPI: -21.9; NadD inh: -1.6; LMPTP block: 50.5*

How did CN(C)c1ccc(C=c2c3ccccc3n3c2c2ccccc2[n+]3C)cc1 do in these assays?
SUMO1-SIM PPI: 118.9*; STEP inh: 37.0; Scp1 inh: -7.6; NadD inh: 54.1*; LMPTP block: 77.6*; DNMT1 block: 29.0

What do the screens show for `O=S(=O)(Nc1cc(Sc2ncn[nH]2)c(O)c2ccccc12)c1ccccc1`?
SUMO1-SIM PPI: 84.7*; STEP inh: 2.9; Scp1 inh: 17.0; NadD inh: 16.3; LMPTP block: 9.1; DNMT1 block: 24.2

Results for O=C1/C(=C/c2cccc(F)c2)Oc2cc(O)ccc21 ?
SUMO1-SIM PPI: -28.0; STEP inh: -1.8; Scp1 inh: 0.1; NadD inh: -5.8; LMPTP block: 1.4; DNMT1 block: 4.1

Results for Cc1nn(C)cc1S(=O)(=O)N1CCCCC1C (stereo not given) ?
SUMO1-SIM PPI: -1.4; STEP inh: -3.5; Scp1 inh: -8.3; NadD inh: -1.4; LMPTP block: -1.9; DNMT1 block: 1.8

What do the screens show for `Nc1nc(N)c2cc([N+](=O)[O-])ccc2n1`?
SUMO1-SIM PPI: -24.0; STEP inh: -0.9; Scp1 inh: 2.6; NadD inh: 1.7; LMPTP block: 29.7; DNMT1 block: -4.8

How did CCCCN(C(=O)c1ccc2c(c1)OCO2)c1ccccc1 do in these assays?
SUMO1-SIM PPI: -0.3; STEP inh: 5.4; Scp1 inh: -3.2; NadD inh: 0.7; LMPTP block: 0.0; DNMT1 block: -1.0

How did NC(=O)c1cc[n+](CC2=C(C(=O)O)N3C(=O)[C@@H](NC(=O)C(c4ccccc4)S(=O)(=O)[O-])[C@H]3SC2)cc1 (stereo not given in full) do in these assays?
SUMO1-SIM PPI: 81.7*; STEP inh: 96.8*; Scp1 inh: 84.8*; NadD inh: 15.8; LMPTP block: 15.4; DNMT1 block: 97.9*

Results for CCn1cc([N+](=O)[O-])c(C(=O)N2N=C(c3ccc(Cl)c(Cl)c3)CC2c2ccccc2O)n1 (stereo not given) ?
SUMO1-SIM PPI: 0.3; STEP inh: -2.6; Scp1 inh: -13.7; NadD inh: 12.7; LMPTP block: 3.5; DNMT1 block: -13.7
